According to ChEMBL document CHEMBL1154183, “Structure-based optimization of potent and selective inhibitors of the tyrosine kinase erythropoietin producing human hepatocellular carcinoma receptor B4 (EphB4)” (J Med Chem, 2009):
Each block holds one molecule with its values, some of them ahead of it.

Experiments:
[1] = biological target: Fibroblast growth factor receptor 2 (Homo sapiens) (UniProt P21802); assay: Binding affinity to FGFR2 assessed as percentage of kinase remaining bound to the bead at 1 uM by T7 phage display based binding assay
Outline: (§1)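 Competition binding assay run by a contract lab. Each kinase was expressed as a fusion to T7 phage, full-length for small kinases and catalytic domain for large ones. Phage were mixed with an immobilized known kinase inhibitor on streptavidin magnetic beads and with test compound at a single 1 μM. Kinase/phage still bound to the beads was quantified by qPCR and expressed as % of DMSO control.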

[2] = biological target: Maternal embryonic leucine zipper kinase (Homo sapiens) (UniProt Q14680); assay: Inhibition of MELK assessed as remaining enzyme activity at 1 uM relative to DMSO
Outline: (§2)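 Radiometric kinase assay run robotically at room temperature for 30 min. Contained 10 mM magnesium acetate and [γ-33P]ATP (800 cpm/pmol) at 5, 20 or 50 μM, chosen per kinase to be at or below its ATP Km. Reactions were started with MgATP, stopped with orthophosphoric acid and spotted onto P81 filters. Result is mean % activity of duplicates at one inhibitor concentration versus DMSO control.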

Ephrin type-A receptor 3 = Ephrin type-A receptor 3 (Homo sapiens, UniProt P29320); assay: Inhibition of EphA3 by [gamma33-P]ATP based assay
Outline: (§3)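 Radiometric [γ-33P]ATP kinase assay against Eph kinases, following a protocol similar to the Mg-acetate/MgATP filter-binding method.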

[3] = biological target: Calcium/calmodulin-dependent protein kinase kinase 2 (Homo sapiens) (UniProt Q96RR4); assay: Inhibition of CAMKKbeta assessed as remaining enzyme activity at 1 uM relative to DMSO
Outline: (§4)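 Dundee kinase panel, radiometric: [γ-33P]ATP (800 cpm/pmol) at 5, 20 or 50 μM, at or below each kinase's ATP Km; 10 mM magnesium acetate; robotic, room temperature, 30 min. Reactions started with MgATP, stopped with orthophosphoric acid, spotted onto P81 filters. Inhibitor tested at a single concentration; mean % activity of duplicates relative to DMSO control.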

[4] = biological target: Mitogen-activated protein kinase kinase kinase 9 (Homo sapiens) (UniProt P80192); assay: Inhibition of MLK1 assessed as remaining enzyme activity at 1 uM relative to DMSO; outline: as §2
[5] = biological target: Mitogen-activated protein kinase 14 (Homo sapiens) (UniProt Q16539); assay: Inhibition of p38alpha assessed as remaining enzyme activity at 1 uM relative to DMSO
[6] = biological target: SRSF protein kinase 1 (Homo sapiens) (UniProt Q96SB4); assay: Inhibition of SRPK1 assessed as remaining enzyme activity at 1 uM relative to DMSO
[7] = biological target: Tyrosine-protein kinase ABL1 (Homo sapiens) (UniProt P00519); assay: Binding affinity to phosphorylated ABL1 assessed as percentage of kinase remaining bound to the bead at 1 uM by T7 phage display based binding assay; outline: as §1
[8] = biological target: MAP kinase-activated protein kinase 2 (Homo sapiens) (UniProt P49137); assay: Inhibition of MAPKAPK2 assessed as remaining enzyme activity at 1 uM relative to DMSO; outline: as §2
[9] = biological target: Epithelial discoidin domain-containing receptor 1 (Homo sapiens) (UniProt Q08345); assay: Binding affinity to DDR1 assessed as percentage of kinase remaining bound to the bead at 1 uM by T7 phage display based binding assay; outline: as §1
[10] = biological target: Fibroblast growth factor receptor 3 (Homo sapiens) (UniProt P22607); assay: Binding affinity to FGFR3 assessed as percentage of kinase remaining bound to the bead at 1 uM by T7 phage display based binding assay; outline: as §1
Ephrin type-A receptor 4 = Ephrin type-A receptor 4 (Homo sapiens, UniProt P54764); assay: Inhibition of EphA4 by [gamma33-P]ATP based assay; outline: as §3
[11] = biological target: Vascular endothelial growth factor receptor 2 (Homo sapiens) (UniProt P35968); assay: Binding affinity to VEGFR2 assessed as percentage of kinase remaining bound to the bead at 1 uM by T7 phage display based binding assay
Outline: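 Kinases expressed as T7 phage fusions (full-length for small kinases, catalytic domain for large). Phage mixed with an immobilized known kinase inhibitor on streptavidin magnetic beads plus test compound at a single 1 μM concentration. Ligand displacement from the ATP site was read by quantitative PCR as % kinase/phage still bead-bound versus DMSO control. Human kinases.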

[12] = biological target: Platelet-derived growth factor receptor alpha (Homo sapiens) (UniProt P16234); assay: Binding affinity to PDGFRA assessed as percentage of kinase remaining bound to the bead at 1 uM by T7 phage display based binding assay; outline: as §1
[13] = biological target: Rho-associated protein kinase 2 (Homo sapiens) (UniProt O75116); assay: Inhibition of ROCK2 assessed as remaining enzyme activity at 1 uM relative to DMSO
Ephrin type-A receptor 8 = Ephrin type-A receptor 8 (Homo sapiens, UniProt P29322); assay: Inhibition of EphA8 by [gamma33-P]ATP based assay
[14] = biological target: Dual specificity testis-specific protein kinase 1 (Homo sapiens) (UniProt Q15569); assay: Binding affinity to TESK1 assessed as percentage of kinase remaining bound to the bead at 1 uM by T7 phage display based binding assay; outline: as §1
[15] = biological target: MAP kinase-activated protein kinase 5 (Homo sapiens) (UniProt Q8IW41); assay: Inhibition of PRAK assessed as remaining enzyme activity at 1 uM relative to DMSO
[16] = biological target: Tyrosine-protein kinase HCK (Homo sapiens) (UniProt P08631); assay: Binding affinity to HCK assessed as percentage of kinase remaining bound to the bead at 1 uM by T7 phage display based binding assay; outline: as §1
[17] = biological target: Dual specificity tyrosine-phosphorylation-regulated kinase 2 (Homo sapiens) (UniProt Q92630); assay: Inhibition of DYRK2 assessed as remaining enzyme activity at 3 uM relative to DMSO; outline: as §4
[18] = biological target: Interleukin-1 receptor-associated kinase 4 (Homo sapiens) (UniProt Q9NWZ3); assay: Inhibition of IRAK4 assessed as remaining enzyme activity at 3 uM relative to DMSO; outline: as §4
[19] = biological target: Serine/threonine-protein kinase pim-2 (Homo sapiens) (UniProt Q9P1W9); assay: Inhibition of PIM2 assessed as remaining enzyme activity at 3 uM relative to DMSO; outline: as §2
[20] = biological target: Mitogen-activated protein kinase 15 (Homo sapiens) (UniProt Q8TD08); assay: Inhibition of ERK8 assessed as remaining enzyme activity at 3 uM relative to DMSO; outline: as §4
[21] = biological target: Ephrin type-B receptor 3 (Homo sapiens) (UniProt P54753); assay: Inhibition of EPHB3 assessed as remaining enzyme activity at 3 uM relative to DMSO; outline: as §4
[22] = biological target: Maternal embryonic leucine zipper kinase (Homo sapiens) (UniProt Q14680); assay: Inhibition of MELK assessed as remaining enzyme activity at 3 uM relative to DMSO; outline: as §2
[23] = Inhibition of Aurora assessed as remaining enzyme activity at 3 uM relative to DMSO
Outline: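 Panel assay run robotically at room temperature for 30 min with 10 mM magnesium acetate and [γ-33P]ATP (800 cpm/pmol) at 5, 20 or 50 μM, chosen per kinase to be at or below its ATP Km. Reactions were started with MgATP, stopped with orthophosphoric acid and spotted on P81 filters. Activity is the mean of duplicates at a single inhibitor concentration, as % of DMSO control.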

[24] = biological target: Dual specificity mitogen-activated protein kinase kinase 1 (Homo sapiens) (UniProt Q02750); assay: Inhibition of MKK1 assessed as remaining enzyme activity at 3 uM relative to DMSO; outline: as §2

Maternal embryonic leucine zipper kinase (Homo sapiens), sequence (Q14680 whole entry, looked up): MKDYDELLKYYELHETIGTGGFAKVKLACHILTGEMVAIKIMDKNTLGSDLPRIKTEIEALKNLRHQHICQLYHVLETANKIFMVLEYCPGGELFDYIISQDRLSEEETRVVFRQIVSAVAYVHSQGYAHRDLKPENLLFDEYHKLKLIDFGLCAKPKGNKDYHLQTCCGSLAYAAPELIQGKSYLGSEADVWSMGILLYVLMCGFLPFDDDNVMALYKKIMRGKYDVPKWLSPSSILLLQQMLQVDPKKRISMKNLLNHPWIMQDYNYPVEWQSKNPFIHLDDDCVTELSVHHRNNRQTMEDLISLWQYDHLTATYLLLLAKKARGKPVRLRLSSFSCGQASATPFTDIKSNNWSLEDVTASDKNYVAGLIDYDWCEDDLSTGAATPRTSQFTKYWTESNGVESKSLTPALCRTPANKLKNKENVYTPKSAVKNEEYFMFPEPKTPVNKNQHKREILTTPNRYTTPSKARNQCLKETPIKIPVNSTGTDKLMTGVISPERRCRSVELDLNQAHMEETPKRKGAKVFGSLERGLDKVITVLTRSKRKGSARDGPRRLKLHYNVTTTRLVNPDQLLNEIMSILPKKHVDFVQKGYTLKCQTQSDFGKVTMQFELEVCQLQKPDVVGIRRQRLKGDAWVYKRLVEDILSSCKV
Ephrin type-B receptor 3 (Homo sapiens), sequence (P54753 whole entry): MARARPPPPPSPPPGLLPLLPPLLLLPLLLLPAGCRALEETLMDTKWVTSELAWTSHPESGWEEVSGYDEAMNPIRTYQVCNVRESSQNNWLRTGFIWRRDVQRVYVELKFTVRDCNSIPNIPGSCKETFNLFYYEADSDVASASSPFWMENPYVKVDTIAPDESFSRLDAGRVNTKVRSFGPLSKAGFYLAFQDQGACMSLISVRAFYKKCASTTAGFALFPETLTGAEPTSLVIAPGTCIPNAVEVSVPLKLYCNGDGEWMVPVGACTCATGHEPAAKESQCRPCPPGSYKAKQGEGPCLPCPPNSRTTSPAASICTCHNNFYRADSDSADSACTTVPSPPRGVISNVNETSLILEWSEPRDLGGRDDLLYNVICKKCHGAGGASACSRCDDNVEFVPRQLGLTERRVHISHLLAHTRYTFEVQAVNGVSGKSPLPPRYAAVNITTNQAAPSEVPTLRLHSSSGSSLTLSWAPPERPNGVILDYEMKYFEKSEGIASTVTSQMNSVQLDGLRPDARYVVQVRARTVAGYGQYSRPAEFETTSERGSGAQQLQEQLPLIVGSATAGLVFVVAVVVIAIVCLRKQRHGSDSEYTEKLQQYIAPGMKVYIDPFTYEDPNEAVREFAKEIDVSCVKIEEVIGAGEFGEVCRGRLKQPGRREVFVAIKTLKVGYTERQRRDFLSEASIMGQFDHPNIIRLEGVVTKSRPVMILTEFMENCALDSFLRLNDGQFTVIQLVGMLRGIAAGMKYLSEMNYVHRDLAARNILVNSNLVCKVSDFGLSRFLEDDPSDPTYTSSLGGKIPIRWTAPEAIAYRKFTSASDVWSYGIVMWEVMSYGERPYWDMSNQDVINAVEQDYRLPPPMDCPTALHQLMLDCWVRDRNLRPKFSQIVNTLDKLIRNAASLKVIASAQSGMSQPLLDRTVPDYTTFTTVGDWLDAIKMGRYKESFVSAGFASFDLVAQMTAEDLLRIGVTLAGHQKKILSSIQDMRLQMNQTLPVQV
Dual specificity tyrosine-phosphorylation-regulated kinase 2 (Homo sapiens), sequence (Q92630 whole entry): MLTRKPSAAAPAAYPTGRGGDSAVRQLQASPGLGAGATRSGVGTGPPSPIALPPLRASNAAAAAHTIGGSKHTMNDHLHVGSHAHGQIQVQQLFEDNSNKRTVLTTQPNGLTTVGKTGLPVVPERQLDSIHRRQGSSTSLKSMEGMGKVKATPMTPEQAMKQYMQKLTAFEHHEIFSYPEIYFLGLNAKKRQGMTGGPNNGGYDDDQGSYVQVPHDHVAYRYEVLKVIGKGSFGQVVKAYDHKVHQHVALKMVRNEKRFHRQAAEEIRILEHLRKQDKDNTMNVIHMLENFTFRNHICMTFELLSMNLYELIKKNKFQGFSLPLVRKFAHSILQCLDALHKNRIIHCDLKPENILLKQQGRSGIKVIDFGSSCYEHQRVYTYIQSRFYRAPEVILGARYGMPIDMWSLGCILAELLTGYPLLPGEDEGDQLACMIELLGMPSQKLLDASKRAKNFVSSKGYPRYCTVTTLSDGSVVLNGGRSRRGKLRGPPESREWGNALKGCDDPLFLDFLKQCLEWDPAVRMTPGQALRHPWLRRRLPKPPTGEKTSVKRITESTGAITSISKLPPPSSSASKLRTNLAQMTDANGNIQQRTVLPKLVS
Interleukin-1 receptor-associated kinase 4 (Homo sapiens), sequence (Q9NWZ3 whole entry): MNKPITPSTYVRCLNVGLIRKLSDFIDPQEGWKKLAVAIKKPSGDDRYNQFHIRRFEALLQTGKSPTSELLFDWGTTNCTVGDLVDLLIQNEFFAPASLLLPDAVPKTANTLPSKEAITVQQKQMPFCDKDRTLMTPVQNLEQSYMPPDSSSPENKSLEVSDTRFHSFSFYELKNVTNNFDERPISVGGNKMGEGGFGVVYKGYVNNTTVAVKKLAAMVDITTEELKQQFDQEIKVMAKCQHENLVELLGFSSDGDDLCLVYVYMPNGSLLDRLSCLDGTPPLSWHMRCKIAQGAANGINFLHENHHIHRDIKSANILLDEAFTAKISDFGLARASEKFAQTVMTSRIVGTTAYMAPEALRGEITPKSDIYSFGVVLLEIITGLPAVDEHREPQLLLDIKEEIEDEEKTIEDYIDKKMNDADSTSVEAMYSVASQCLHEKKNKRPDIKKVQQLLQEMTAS
Tyrosine-protein kinase ABL1 (Homo sapiens), sequence (P00519 whole entry): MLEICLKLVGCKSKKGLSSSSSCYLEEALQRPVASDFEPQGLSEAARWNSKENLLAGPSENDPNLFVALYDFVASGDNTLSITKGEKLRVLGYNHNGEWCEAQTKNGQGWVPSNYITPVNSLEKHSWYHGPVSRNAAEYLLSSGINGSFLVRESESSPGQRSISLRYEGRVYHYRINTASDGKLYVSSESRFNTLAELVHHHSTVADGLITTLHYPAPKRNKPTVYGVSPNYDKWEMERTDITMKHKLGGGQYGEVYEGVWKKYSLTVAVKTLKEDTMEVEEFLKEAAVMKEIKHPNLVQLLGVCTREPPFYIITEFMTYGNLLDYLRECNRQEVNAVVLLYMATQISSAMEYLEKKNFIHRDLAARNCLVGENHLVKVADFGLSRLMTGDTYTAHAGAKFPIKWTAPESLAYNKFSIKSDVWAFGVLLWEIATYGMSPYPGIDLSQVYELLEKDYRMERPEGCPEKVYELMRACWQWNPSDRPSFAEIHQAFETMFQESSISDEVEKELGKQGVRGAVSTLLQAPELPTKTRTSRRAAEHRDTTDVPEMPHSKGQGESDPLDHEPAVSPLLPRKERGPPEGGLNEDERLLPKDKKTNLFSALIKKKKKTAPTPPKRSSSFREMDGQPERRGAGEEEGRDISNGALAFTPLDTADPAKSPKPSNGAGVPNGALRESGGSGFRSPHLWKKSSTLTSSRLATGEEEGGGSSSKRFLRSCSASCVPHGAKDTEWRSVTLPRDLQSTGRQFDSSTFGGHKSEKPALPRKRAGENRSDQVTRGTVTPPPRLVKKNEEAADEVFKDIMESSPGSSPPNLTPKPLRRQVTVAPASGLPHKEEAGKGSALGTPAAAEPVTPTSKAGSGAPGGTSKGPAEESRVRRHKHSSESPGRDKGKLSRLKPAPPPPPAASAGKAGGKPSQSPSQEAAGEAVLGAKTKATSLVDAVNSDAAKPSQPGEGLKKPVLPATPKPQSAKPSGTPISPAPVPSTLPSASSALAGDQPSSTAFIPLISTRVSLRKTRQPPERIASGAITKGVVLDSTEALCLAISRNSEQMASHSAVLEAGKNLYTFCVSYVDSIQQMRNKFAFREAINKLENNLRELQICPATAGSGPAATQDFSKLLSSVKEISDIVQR
Epithelial discoidin domain-containing receptor 1 (Homo sapiens), sequence (Q08345 whole entry, the tested form may be a part): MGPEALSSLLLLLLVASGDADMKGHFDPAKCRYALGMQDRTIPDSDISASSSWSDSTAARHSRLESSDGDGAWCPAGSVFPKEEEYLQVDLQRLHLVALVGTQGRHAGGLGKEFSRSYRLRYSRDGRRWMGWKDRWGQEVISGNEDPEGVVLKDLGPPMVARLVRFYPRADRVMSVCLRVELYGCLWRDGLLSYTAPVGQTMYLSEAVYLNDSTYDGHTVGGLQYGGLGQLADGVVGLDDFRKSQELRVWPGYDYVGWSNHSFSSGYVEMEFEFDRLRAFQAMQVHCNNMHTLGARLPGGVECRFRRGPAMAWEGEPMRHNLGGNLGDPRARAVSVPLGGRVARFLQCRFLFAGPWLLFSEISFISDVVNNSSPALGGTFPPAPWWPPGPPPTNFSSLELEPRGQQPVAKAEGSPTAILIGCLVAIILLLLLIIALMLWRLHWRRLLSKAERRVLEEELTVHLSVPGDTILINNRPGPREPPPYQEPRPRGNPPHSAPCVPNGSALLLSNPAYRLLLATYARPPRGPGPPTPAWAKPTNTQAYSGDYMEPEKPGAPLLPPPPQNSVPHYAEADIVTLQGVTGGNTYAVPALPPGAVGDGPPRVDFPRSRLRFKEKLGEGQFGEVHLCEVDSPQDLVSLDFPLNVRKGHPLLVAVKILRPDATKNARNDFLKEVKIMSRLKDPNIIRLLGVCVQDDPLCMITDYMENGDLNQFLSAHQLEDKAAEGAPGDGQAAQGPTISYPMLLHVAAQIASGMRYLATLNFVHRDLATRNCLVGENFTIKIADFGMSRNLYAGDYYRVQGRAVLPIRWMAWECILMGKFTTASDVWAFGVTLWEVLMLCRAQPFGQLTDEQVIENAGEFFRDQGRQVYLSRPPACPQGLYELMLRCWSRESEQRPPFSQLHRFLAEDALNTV
Serine/threonine-protein kinase pim-2 (Homo sapiens), sequence (Q9P1W9 whole entry, looked up): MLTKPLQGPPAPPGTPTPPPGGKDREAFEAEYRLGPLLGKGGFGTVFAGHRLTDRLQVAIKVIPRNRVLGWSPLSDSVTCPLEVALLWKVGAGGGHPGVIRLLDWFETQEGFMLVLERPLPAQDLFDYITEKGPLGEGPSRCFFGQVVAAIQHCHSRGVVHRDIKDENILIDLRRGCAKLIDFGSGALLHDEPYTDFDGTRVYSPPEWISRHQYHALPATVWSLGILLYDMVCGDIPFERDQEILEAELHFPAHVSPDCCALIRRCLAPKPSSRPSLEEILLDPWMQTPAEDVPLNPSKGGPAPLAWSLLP

- Activity [1]: 94%
- Activity [2]: 80%
- IC50 (Ephrin type-A receptor 3): 40 nM
- Activity [3]: 104%
- Activity [4]: 45%
- Activity [5]: 97%
- Activity [6]: 94%
- Activity [7]: 0.15%
- Activity [8]: 90%
- Activity [9]: 1.4%
- Activity [10]: 89%
- IC50 (Ephrin type-A receptor 4): 3.3 nM
- Activity [11]: 96%
- Activity [12]: 84%
- Activity [13]: 77%
- IC50 (Ephrin type-A receptor 8): 4.5 nM
- Activity [14]: 9.8%
- Activity [15]: 81%
- Activity [16]: 0.6%
SMILES: COc1ccccc1-n1c(-c2cc(O)ccc2C)cn2c3c(=O)[nH]c(=O)n(C)c3nc12

- Activity [17]: 94%
- Activity [18]: 93%
- Activity [19]: 115%
- Activity [21]: 28%
- Activity [22]: 89%
- Activity [23]: 104%
- Activity [24]: 70%
SMILES: COc1ccccc1-n1c(-c2ccccc2C)cn2c3c(=O)[nH]c(=O)n(C)c3nc12
- Activity [20]: 109%
